ERa SRC1 inh = ER-alpha (human) coactivator binding inhibition; inhibition, % at 25.6 µM; P03372; AID 629; TR-FRET ER-alpha LBD / SRC-1 peptide, estradiol-bound; 1.7% of 86,000 active; in the data active means inhibition above about 50%;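 further: 0% = receptor plus peptide control and 100% = peptide only without receptor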
sEH inhibitor = blocks human soluble epoxide hydrolase activity. P34913. recombinant human sEH enzymatic activity assay. inhibition, % at 2 µM. 0.34% of 91,000 active; in the data active means inhibition above about 80%
sEH activator = activators of human soluble epoxide hydrolase. 0.04% of 91,000 active. AID 717. P34913. activation, % at 2 µM. purified human sEH enzymatic activity, activator screen; in the data active means activation above about 37%
ERa SRC1 pot = enhances coactivator binding to human estrogen receptor alpha; P03372; TR-FRET ERalpha-LBD/SRC-Cy5 coactivator binding, 2 h; 100 = basal binding, no effect; coactivator binding (% of control), % at 25.6 µM; 1.3% of 86,000 active; AID 639; in the data active means activity above about 200%;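 further: binding measured in presence of low estradiol as agonist stimulus; 0% = peptide alone without receptor and 100% = receptor with peptide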
ERb SRC1 inh = blocks coactivator binding to human estrogen receptor beta | inhibition, % at 25.6 µM | TR-FRET ER-beta LBD / SRC1-Cy5 peptide binding; receptor agonist-loaded with 1 µM estradiol | Q92731 | 1.3% of 86,000 active | AID 633;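 active means compounds whose percent inhibition of the receptor-coactivator binding signal exceeds about 50% in the single-dose screen, limit read from the data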;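 further: 0% = receptor plus peptide wells without compound and 100% = peptide-only wells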
Target sequence (Q92731 whole entry, looked up, the tested form may be a part): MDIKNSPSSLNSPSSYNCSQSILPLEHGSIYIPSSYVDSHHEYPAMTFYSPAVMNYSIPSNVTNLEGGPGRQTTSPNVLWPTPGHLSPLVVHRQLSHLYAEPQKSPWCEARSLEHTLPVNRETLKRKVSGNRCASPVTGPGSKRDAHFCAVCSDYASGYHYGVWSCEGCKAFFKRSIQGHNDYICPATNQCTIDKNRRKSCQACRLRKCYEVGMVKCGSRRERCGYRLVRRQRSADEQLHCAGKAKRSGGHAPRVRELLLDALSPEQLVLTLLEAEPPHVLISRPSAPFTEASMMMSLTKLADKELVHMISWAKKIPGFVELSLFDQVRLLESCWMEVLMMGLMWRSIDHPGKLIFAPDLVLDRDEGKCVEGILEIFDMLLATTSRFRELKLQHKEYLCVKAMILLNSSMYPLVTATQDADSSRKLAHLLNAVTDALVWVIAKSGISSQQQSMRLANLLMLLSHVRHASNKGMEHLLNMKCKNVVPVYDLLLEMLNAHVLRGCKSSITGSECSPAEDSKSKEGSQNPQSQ
Rev-RRE block = HIV Rev-RRE protein-RNA interaction inhibition. 0.79% of 97,000 active. inhibition, % at 8 µM. P05866. Rev peptide-RRE RNA binding, FRET;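 active means inhibition above the screen-wide mean plus 3 SD, cut at about 35% in these data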;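 further: 0% = median DMSO wells and 100% = median Neomycin B control wells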
Target sequence (P05866 whole entry, looked up): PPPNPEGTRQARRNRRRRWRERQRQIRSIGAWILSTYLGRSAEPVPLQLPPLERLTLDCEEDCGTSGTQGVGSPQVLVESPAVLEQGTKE
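Assay system: Labelled RRE RNA duplex and labelled Rev peptide | Times: 5 min preincubation and 15 min binding, 25 °C | Detection: FRET, ex 480 nm, em 540 and 671 nm | Evaluation: % inhibition of FRET ratio versus controls | Benchmarks: DMSO wells as 0% and neomycin B wells as 100% inhibition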
Numbers without * were called inactive; . = no result shown; + = active, no number; [ ] = dose if it differs, or a comment. Hits are enriched below; roughly 3.5% of the tested compounds scored in any of these assays.

SMILES | ERa SRC1 inh | sEH inhibitor | sEH activator | ERa SRC1 pot | ERb SRC1 inh | Rev-RRE block
COc1cccc(-n2c(SCC(=O)N3CCCC3)nc3c([nH]c4ccccc43)c2=O)c1 | 40 | 2 | -2 | 285*[fluorescence artefact?] | 45 | 7
Cc1snc2sc(C(=O)c3ccc(Br)cc3)c(N)c12 | 71* | -13 | 12 | 140 | 52* | 9
CC(C)(C)CC(=O)Nc1ccc(C(N)=O)cc1 | -6 | 8 | -8 | 98 | 11 | 7
CCOC(=O)Cn1c(-c2nonc2NC(=O)c2ccccc2F)nc2ccccc21 | 25 | -3 | 3 | 322* | 29 | 21
O=C(O)Cc1ccc(NC(=O)C2CC=CCC2C(=O)O)cc1 (configuration not stated) | -18 | 8 | -8 | 234* | -21 | 11
CC1=C(C(=O)c2ccccc2)C(c2cn(-c3ccccc3)nc2-c2ccc(Cl)cc2)NC(=S)N1 (configuration not stated) | -12 | 3 | -6 | 282*[fluorescence artefact?] | -3 | 4
Cc1nc2cc(-c3ccccc3)nn2c(C)c1CCC(=O)NCc1ccco1 | 80*[fluorescence artefact?] | 16 | -17 | 98 | 10 | 4
Cc1onc(-c2ccccc2)c1C(=O)Nc1nc(-c2cc(F)ccc2F)cs1 | 6 | -1 | -1 | 208*[fluorescence artefact?] | 19 | 6
Cc1cc(NC(=O)CSc2nc3ccccc3c(=O)n2Cc2ccc(F)cc2)no1 | 44 | 3 | -3 | 232*[fluorescence artefact?] | 50*[fluorescence artefact?] | 5
CCC(=O)Oc1c(-c2ccccc2)c2nc3ccccc3nc2c2ccccc12 | 39 | 2 | 0 | 221*[fluorescence artefact?] | 47 | 112*[fluorescence artefact?]
CC(=O)N1CCc2cc(S(=O)(=O)NC(CC(C)C)C(=O)Nc3cc(C(=O)O)ccc3C)ccc21 (configuration not stated) | -1 | . | . | 66 | -1 | .
Brc1ccc2[nH]c3c(N4CCc5ccccc5C4)ncnc3c2c1 | 13 | 30 | -28 | 495*[fluorescence artefact?] | 3 | 3
CCOC(=O)c1cc(-c2ccc(C)cc2)n(CC(=O)NCc2ccco2)c1C | -1 | 14 | -15 | 140 | 1 | 6
COC(=O)c1ccc(OC)c(CSc2nnc(-c3ccc(C)cc3)o2)c1 | 36 | . | . | 455*[fluorescence artefact?] | 14 | .
COc1ccc(CN2CC(C(=O)NCC3CCCO3)CC2=O)cc1 (configuration not stated) | 4 | 6 | -4 | 113 | 11 | 5
CCc1c(C(=O)NCc2ccccc2Cl)[nH]c(C)c1C(C)=O | -7 | . | . | 105 | -8 | 2
Cn1c(SCC(=O)N2CCCCC2)nc2c([nH]c3ccccc32)c1=O | 26 | -15 | 19 | 94 | 8 | 9
O=C(c1ccc(NC2=NC3CS(=O)(=O)CC3S2)cc1)N1CCc2ccccc2C1 (configuration not stated) | -1 | . | . | 90 | -7 | .
COc1ccc(Br)cc1CNC(=O)C1CCCN(c2nc3ccccc3o2)C1 (configuration not stated) | 64* | . | . | 102 | 28 | 2
CCn1c(=O)cc(OCC(=O)Nc2ccc(C)cn2)c2ccccc21 | 1 | . | . | 81 | -2 | 8
CCOC(=O)CSc1nnc(CNc2cccc(Cl)c2)n1C | 0 | 0 | 3 | 117 | -4 | 10
O=C(CSc1nnc(-c2ccco2)n1-c1ccccc1)N1CCc2ccccc21 | 1 | -4 | 2 | 125 | -1 | 3
CCOC(=O)c1c(NC(=O)c2ccco2)n(C2CCCCC2)c2nc3ccccc3nc12 | 0 | 2 | -2 | 94 | 6 | 30
O=c1cc(-c2ccccc2)n(S(=O)(=O)c2ccc3ccccc3c2)o1 | 7 | -5 | 3 | 71 | -1 | -1
CCOC(=O)CSc1nn(C)c(=S)s1 | 65* | -5 | 5 | 33 | 21 | 3
SMILES | ERa SRC1 inh | sEH inhibitor | sEH activator | ERa SRC1 pot | ERb SRC1 inh | Rev-RRE block
COc1ccc(N(CC(=O)NCc2ccco2)S(=O)(=O)c2ccc(OC)c(OC)c2)cc1 | 2 | . | . | 94 | 54*[fluorescence artefact?] | .
CCOc1ccccc1N1CSC2=C(C#N)C(c3c(OC)ccc4ccccc34)CC(=O)N2C1 (configuration not stated) | -2 | -2 | 2 | 376* | 17 | 28
O=C(Cn1cc2c(n1)CCCCC2)Nc1c(F)c(F)cc(F)c1F | . | . | . | . | . | 0
CCCCn1c(SCC(N)=O)nc2c(sc3ccccc32)c1=O | 53*[fluorescence artefact?] | -4 | 1 | 263* | 24 | 10
O=C1C2C3C=CC(C4CC34)C2C(=O)N1/N=C/c1ccc(-c2ccc(F)cc2[N+](=O)[O-])o1 (configuration not stated) | -1 | 7 | -6 | 82 | -2 | 42*
c1ccc(-c2nn3c(Cn4nnc5ccccc54)nnc3s2)nc1 | 85*[fluorescence artefact?] | 2 | -1 | 27 | 50 | 7
CC(C)N1CC=C2C(C#N)=C(N)C(C#N)(C#N)C(c3ccccc3)C2C1 (configuration not stated) | . | 7 | -9 | . | . | 91*[fluorescence artefact?]
COCCNC(=O)c1c(N)n(/N=C/c2cccs2)c2nc3ccccc3nc12 | 68* | 5 | -6 | 30 | 50 | -1
Nc1nnc(-c2cn(-c3ccccc3)nc2-c2ccccc2)o1 | . | -6 | 10 | . | . | 3
O=c1c2ccccc2nnn1CSc1nnc(-c2cccnc2)n1-c1ccccc1F | -2 | -9 | 9 | 115 | -12 | 5
O=c1[nH]c(Nc2ccc(F)cc2)cc2ccccc12 | . | 5 | -4 | . | . | 47*
Cc1cccc(NC(=O)CSc2nc3ccccc3o2)c1 | . | -13 | 13 | . | . | 5
CCOC(=O)Cn1c2ccc(OC)cc2c2nc3ccccc3nc21 | 46 | 4 | -5 | 279* | 29 | 4
CCOc1cc(C2C(C#N)=C(N)OC(C)=C2C(C)=O)c(Br)c(Br)c1OC(C)C (configuration not stated) | 1 | 4 | 0 | 77 | 6 | 19
CC1(C)Cc2c(C#N)c(OCC(=O)c3ccc(Cl)cc3)nc(-c3ccco3)c2CO1 | -10 | -3 | 6 | 104 | -4 | 9
COc1ccc(C(C(=O)NC2CCCC2)N(C(=O)c2ccco2)c2ccc3c(c2)OCO3)cc1OC (configuration not stated) | -27 | -8 | 8 | 85 | 57* | 6
Cc1cc(C(=O)CSc2nnc(-c3cccnc3)n2-c2ccccc2F)c(C)n1C | 70* | 5 | -4 | 55 | 31 | 0
COc1cc(C2c3c(oc4ccc(Cl)cc4c3=O)C(=O)N2Cc2ccco2)cc(OC)c1OC (configuration not stated) | 56* | . | . | 23 | 44 | .
Cc1cc(SCC(=O)c2cc3ccccc3o2)nc2ccccc12 | 2 | -3 | 5 | 228*[fluorescence artefact?] | -1 | 46*
CC(C)CNC(=O)c1c(N)n(/N=C/c2ccccn2)c2nc3ccccc3nc12 | 69* | -5 | 8 | 228*[fluorescence artefact?] | 27 | 5
CCOc1ccccc1NC(=O)N1C2CCCC1CC(NC(=O)C1CC1)C2 (configuration not stated) | 8 | 2 | -2 | 94 | 16 | 5
c1ccc(CCn2nnnc2CN2CCCc3ccccc32)cc1 | -8 | -20 | 20 | 119 | -13 | 29
O=C(Nc1ccc(-c2nc3ncccc3o2)cc1)c1ccc(Br)o1 | 41 | 2 | -3 | 269*[fluorescence artefact?] | -10 | 7
